From ChEMBL document CHEMBL1132767, “Design and synthesis of piperidinyl piperidine analogues as potent and selective M2 muscarinic receptor antagonists” (Bioorg Med Chem Lett, 2000) come the findings set out here.

The structures appear in SMILES notation.

By Ki is commonly meant the equilibrium dissociation constant of an inhibitor or competing ligand from its target. A low value points to a stronger hold on the target.

Test [1] addresses Muscarinic acetylcholine receptors; M1 & M2 (Homo sapiens) (UniProt P11229+P08172). The experiment in a line: Binding affinity towards M1 receptor compared to M2 receptor. In kind it is protein assay.
Test [2] concerns the target T1, Muscarinic acetylcholine receptor M2 (Homo sapiens, UniProt P08172).
T1 sequence (P08172 whole entry): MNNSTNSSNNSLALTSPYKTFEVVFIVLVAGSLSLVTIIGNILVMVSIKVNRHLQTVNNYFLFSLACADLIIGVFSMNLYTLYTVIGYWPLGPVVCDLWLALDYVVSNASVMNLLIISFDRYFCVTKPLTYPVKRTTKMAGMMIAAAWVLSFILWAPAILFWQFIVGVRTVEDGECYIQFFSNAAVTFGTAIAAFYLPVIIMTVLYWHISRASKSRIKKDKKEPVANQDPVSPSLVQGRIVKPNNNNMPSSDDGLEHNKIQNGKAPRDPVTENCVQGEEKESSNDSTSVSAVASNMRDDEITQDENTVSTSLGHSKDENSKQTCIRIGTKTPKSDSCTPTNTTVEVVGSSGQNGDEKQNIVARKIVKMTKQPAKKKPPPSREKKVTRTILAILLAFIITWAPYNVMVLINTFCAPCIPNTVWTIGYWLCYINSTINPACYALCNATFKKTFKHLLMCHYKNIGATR
The test is described as follows: Binding affinity against Muscarinic acetylcholine receptor M2 stably expressed in CHO-K1 cells. Format: cell-based. In outline:
(§1)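 Competition binding against 180 pM [³H]QNB in 10 mM potassium phosphate buffer, pH 7.4, containing 1% DMSO and 0.4% methylcellulose. Incubated 120 min at room temperature to equilibrium. Bound and free label separated by filtration. Nonspecific binding defined with 0.5 mM atropine. Protein adjusted to give 700–1500 cpm specific binding. [³H]QNB Kd for each subtype from saturation binding over 5–2500 pM.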

Test [3] concerns the target Muscarinic acetylcholine receptors; M2 & M3 (Homo sapiens) (UniProt P20309+P08172). The test is described as follows: Binding affinity towards M3 receptor compared to M2 receptor. In kind it is protein assay.
The target of test [4] is Muscarinic acetylcholine receptor M3 (Homo sapiens, UniProt P20309). The test is described as follows: Binding affinity against Muscarinic acetylcholine receptor M3 expressed in CHO-K1 cells. Format: cell-based. In outline: as §1
The target of test [5] is T2, Muscarinic acetylcholine receptor M1 (Homo sapiens, UniProt P11229).
T2 sequence (P11229 whole entry): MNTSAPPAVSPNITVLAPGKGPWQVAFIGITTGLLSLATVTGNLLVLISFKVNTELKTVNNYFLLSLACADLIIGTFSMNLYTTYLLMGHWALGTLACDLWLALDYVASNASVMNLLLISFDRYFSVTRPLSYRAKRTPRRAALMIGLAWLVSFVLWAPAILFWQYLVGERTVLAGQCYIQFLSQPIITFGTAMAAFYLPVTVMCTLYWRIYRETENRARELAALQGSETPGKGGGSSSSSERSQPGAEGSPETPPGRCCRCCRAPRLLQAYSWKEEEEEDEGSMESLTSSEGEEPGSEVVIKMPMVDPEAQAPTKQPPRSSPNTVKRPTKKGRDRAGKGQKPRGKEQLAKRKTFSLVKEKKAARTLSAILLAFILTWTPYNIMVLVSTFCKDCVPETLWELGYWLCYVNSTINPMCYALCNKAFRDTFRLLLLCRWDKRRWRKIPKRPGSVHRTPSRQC
The test is described as follows: Binding affinity against Muscarinic acetylcholine receptor M1 expressed in CHO-K1 cells. Format: cell-based. In outline: as §1

Sequence of Muscarinic acetylcholine receptor M3 (P20309 whole entry): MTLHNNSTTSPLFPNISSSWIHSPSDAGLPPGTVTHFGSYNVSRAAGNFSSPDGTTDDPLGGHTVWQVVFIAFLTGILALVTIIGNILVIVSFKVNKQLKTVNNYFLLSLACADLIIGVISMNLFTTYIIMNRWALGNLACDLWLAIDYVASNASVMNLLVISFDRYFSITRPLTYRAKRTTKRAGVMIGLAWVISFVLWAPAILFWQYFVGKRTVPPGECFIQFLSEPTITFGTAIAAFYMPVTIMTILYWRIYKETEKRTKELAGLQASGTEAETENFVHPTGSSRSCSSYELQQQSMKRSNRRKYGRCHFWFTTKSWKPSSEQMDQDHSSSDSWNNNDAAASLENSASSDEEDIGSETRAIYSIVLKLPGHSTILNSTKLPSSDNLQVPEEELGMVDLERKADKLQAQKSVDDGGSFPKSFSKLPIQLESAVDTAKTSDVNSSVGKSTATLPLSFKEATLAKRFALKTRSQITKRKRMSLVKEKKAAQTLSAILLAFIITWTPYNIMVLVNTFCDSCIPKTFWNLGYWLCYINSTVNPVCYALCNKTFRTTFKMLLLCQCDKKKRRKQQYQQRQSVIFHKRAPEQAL
Sequence of Muscarinic acetylcholine receptors; M2 & M3 (Homo sapiens) (P20309 whole entry, looked up, one chain of several): as the sequence (P20309 whole entry) above

With `C=C(c1ccc(S(=O)(=O)c2ccc(OC)cc2)cc1)C1CCN(C2CCN(C(=O)OC(C)C)CC2)CC1`, the Selectivity in test [1] was found to be 36. The Ki in test [2] is 0.41 nM.
With `C=C(c1ccc(S(=O)(=O)c2ccc(OC)cc2)cc1)C1CCN(C2CCN(S(=O)(=O)CC)CC2)CC1`, the Selectivity in test [3] was 382; in test [1], 162. Further, in test [2], the Ki came out at 0.46 nM.
On to `C=C(c1ccc(S(=O)(=O)c2ccc(OC)cc2)cc1)C1CCN(C2CCN(C(=O)CC)CC2)CC1`, for which the Selectivity amounted to 13 in test [3] and 16 in test [1]. The same molecule yielded a Ki in test [2] of 3.8 nM.
For the molecule `C=C(c1ccc(S(=O)(=O)c2ccc(OC)cc2)cc1)C1CCN(C2CCCCC2)CC1`, the Selectivity in test [3] came to 3; in test [1] it was 16.
For the molecule `C=C(c1ccc(S(=O)(=O)c2ccc(OC)cc2)cc1)C1CCN(C2CCN(S(=O)(=O)c3ccccc3)CC2)CC1`, the Selectivity came to 558 in test [3] and 104 in test [1]. Moreover, in test [2], affinity was put at a Ki of 0.36 nM.
`C=C(c1ccc(S(=O)(=O)c2ccc(OC)cc2)cc1)C1CCN(C2CCN(C(=O)OCCCC)CC2)CC1` returned a Selectivity in test [1] of 28. In test [2], the Ki was 0.35 nM.
As to `C=C(c1ccc(S(=O)(=O)c2ccc(OC)cc2)cc1)C1CCN(C2CCN(S(=O)(=O)C(C)C)CC2)CC1`, the Selectivity in test [3] stood at 440; in test [1] it was 198. The Ki in test [2] turned out to be 0.16 nM.
As to `C=C(c1ccc(S(=O)(=O)c2ccc(OC)cc2)cc1)C1CCN(C2CCNCC2)CC1`, the Selectivity in test [3] worked out at 3; in test [1], 8. For the same molecule, the inhibition constant Ki in test [2] was determined as 1.14 nM; in test [4], 3.4 nM; in test [5], 9.1 nM.
Take `C=C(c1ccc(S(=O)(=O)c2ccc(OC)cc2)cc1)C1CCN(C2CCN(C(=O)OCCC)CC2)CC1`: the Selectivity in test [3] is 40; in test [1], 69. In test [2], the affinity corresponds to a Ki of 0.59 nM.
In the case of `C=C(c1ccc(S(=O)(=O)c2ccc(OC)cc2)cc1)C1CCN(C2CCN(C(=O)C3CC3)CC2)CC1`, the values for the Selectivity in test [3] and in test [1] were 260 and 262, respectively. For the same molecule, the Ki in test [2] was determined as 0.26 nM.
In the case of `C=C(c1ccc(S(=O)(=O)c2ccc(OC)cc2)cc1)C1CCN(C2CCN(S(=O)(=O)Cc3ccccc3)CC2)CC1`, the Selectivity in test [3] was 54; in test [1], 23. Moreover, the Ki in test [2] was 1.45 nM.
As for `C=C(c1ccc(S(=O)(=O)c2ccc(OC)cc2)cc1)C1CCN(C2CCN(C(=O)Cc3ccccc3)CC2)CC1`, the Selectivity turned out to be 48 in test [3] and 32 in test [1]. Besides, affinity in test [2] was put at a Ki of 2.99 nM.
The matching figures for `C=C(c1ccc(S(=O)(=O)c2ccc(OC)cc2)cc1)C1CCN(C2CCN(S(=O)(=O)CCCC)CC2)CC1`: 405, 150 and 0.38 nM.
Consider `C=C(c1ccc(S(=O)(=O)c2ccc(OC)cc2)cc1)C1CCN(C2CCN(C(=O)CCC)CC2)CC1`, for which the results for the Selectivity in test [3] and in test [1] were 324 and 111, respectively. Also, the Ki in test [2] is 0.38 nM; in test [4] it was 122 nM; in test [5], 42 nM.
In test [1], `C=C(c1ccc(S(=O)(=O)c2ccc(OC)cc2)cc1)C1CCN(C2CCN(C(=O)OCc3ccccc3)CC2)CC1` gave a Selectivity of 24. The molecule also came in with an inhibitory constant (Ki) in test [2] of 0.45 nM.
As to `C=C(c1ccc(S(=O)(=O)c2ccc(OC)cc2)cc1)C1CCN(C2CCN(C(=O)OC)CC2)CC1`, the results for the Selectivity in test [3] and in test [1] were 55 and 61, respectively. Further, in test [2], the Ki is 0.99 nM.
The matching figures for `C=C(c1ccc(S(=O)(=O)c2ccc(OC)cc2)cc1)C1CCN(C2CCN(C(=O)C(C)C)CC2)CC1`: 40, 53 and 2.2 nM.
`C=C(c1ccc(S(=O)(=O)c2ccc(OC)cc2)cc1)C1CCN(C2CCN(C(=O)OCC)CC2)CC1`: the Selectivity in test [3] was determined as 34; in test [1], 59. The figures for the Ki in test [2], in test [4] and in test [5] were 0.11 nM, 3.7 nM and 6.5 nM, respectively.
As to `C=C(c1ccc(S(=O)(=O)c2ccc(OC)cc2)cc1)C1CCN(C2CCN(C(=O)OCC(C)C)CC2)CC1`, in test [1], the Selectivity came to 35. For the same molecule, in test [2], the affinity corresponds to a Ki of 0.3 nM.
Turning to `C=C(c1ccc(S(=O)(=O)c2ccc(OC)cc2)cc1)C1CCN(C2CCN(S(=O)(=O)CCC)CC2)CC1`, the Selectivity turned out to be 35 in test [3] and 89 in test [1]. Also, the values for the Ki in test [2], in test [4] and in test [5] were 0.29 nM, 10.1 nM and 25.7 nM, respectively.
